Source: PubChem (Johns Hopkins Ion Channel Center)
MrgX1 PAM: human MrgX1 positive allosteric modulation, primary screen; MrgX1-HEK293, Fluo-4 calcium flux, FDSS; stronger effect = higher value; 0.63% of 310,000 active; Q96LB2; AID 588675; B-score at 10 µM;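 active = plate-corrected calcium response at least 3 library SD above typical, normal starting fluorescence, not activating the receptor alone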;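 note: compound read alongside a low EC10 to EC30 dose of BAM8-22 agonist; peak minus trough fluorescence over baseline measured at the second addition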
Target sequence (Q96LB2 whole entry, looked up): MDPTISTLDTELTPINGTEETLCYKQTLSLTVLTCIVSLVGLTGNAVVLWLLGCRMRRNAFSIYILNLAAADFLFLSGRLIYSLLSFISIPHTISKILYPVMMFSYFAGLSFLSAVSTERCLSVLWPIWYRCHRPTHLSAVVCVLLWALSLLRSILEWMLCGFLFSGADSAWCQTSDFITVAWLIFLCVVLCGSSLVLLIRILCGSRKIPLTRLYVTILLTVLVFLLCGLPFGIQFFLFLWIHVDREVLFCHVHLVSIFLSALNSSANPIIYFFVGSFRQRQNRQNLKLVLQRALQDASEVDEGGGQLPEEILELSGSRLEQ
RGS4 pot: RGS4 potentiation or activation; B-score at 10 µM; HEK293 M3R/inducible RGS4, carbachol calcium flux Fluo4; stronger effect = lower value; 0.92% of 310,000 active;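 active = B-score of the integrated calcium signal more than 4 SD below the library mean, with starting fluorescence not abnormally high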;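 note: negative B-score means reduced calcium response which marks RGS4 activation or potentiation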
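Material: Inducible-RGS4 HEK293 cells carrying M3 receptor; also added: carbachol at ECmax as muscarinic agonist stimulus; incubation: compound preincubation 20 min at room temperature before agonist; signal: Fluo4-AM (2 µM) calcium-flux fluorescence, kinetic read; measure: integrated calcium ratio converted to B score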
MrgX1 ag: activates human MrgX1 receptor signaling | B-score at 10 µM | AID 588627 | Q96LB2 | 0.44% of 310,000 active | MrgX1-HEK293 cells, Fluo-4 calcium fluorescence, agonist mode; stronger effect = higher value;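 active = calcium response B-score plate-corrected fluorescence ratio at least 3 library SD, with starting fluorescence B-score inside 5 SD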
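Material: MrgX1-expressing HEK293 cells / Dosing: compound as first of three additions / Incubation: overnight seeding, then 1 h dark dye loading / Signal: Fluo-4 NW calcium fluorescence / Evaluation: B-scored fluorescence response ratio / Benchmarks: positive and negative control wells on each plate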
RGS4 inh: inhibitors of human RGS4; AID 463165; P49798; B-score at 10 µM; HEK293 M3R/RGS4 inducible, Fluo-4 calcium flux; stronger effect = higher value; triggered by carbachol at its EC20; 0.45% of 310,000 active;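 active = B-score, a plate-corrected calcium signal, over three deviations above library mean, with baseline fluorescence within five deviations of library mean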;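 note: RGS4 expression induced by doxycycline in cells with stable M3 receptor; B-score is computed from the integrated fluorescence ratio over baseline after carbachol; higher B-score means a larger calcium signal and so more RGS4 inhibition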
Target sequence (P49798 whole entry, looked up): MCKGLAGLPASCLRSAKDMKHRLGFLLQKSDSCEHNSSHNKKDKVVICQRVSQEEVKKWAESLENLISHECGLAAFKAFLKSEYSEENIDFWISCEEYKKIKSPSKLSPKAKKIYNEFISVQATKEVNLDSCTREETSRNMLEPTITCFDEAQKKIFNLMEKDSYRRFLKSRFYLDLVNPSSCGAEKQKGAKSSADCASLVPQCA
MrgX1 antag: antagonists of human MrgX1 receptor; MRGX1-HEK293 calcium flux, Fluo-4, BAM8-22 antagonism; stronger effect = lower value; B-score at 10 µM; 1.3% of 310,000 active;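 active = calcium-response B-score plate-corrected more than 3 library SD below zero, starting fluorescence within 5 deviations, no agonist response on first addition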;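 note: peak minus trough fluorescence over baseline after final BAM8-22 challenge near maximal dose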
RGS4 block valid: RGS4 inhibitor validation | shares compounds with RGS4 inh | calcium response, % at 10 µM | 65% of 1,700 active | HEK293 M3R/RGS4, carbachol calcium Fluo-4 fluorescence; carbachol added at its EC20; 0 = buffer wells, 100 = carbachol control | AID 492999;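 active = duplicate-averaged calcium response above the buffer-only control mean plus 5 SD of those controls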;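 note: integrated fluorescence ratio F max minus min over baseline F0; higher response in RGS4-induced cells means RGS4 inhibition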
M3R Ca ctr: checks RGS4 inhibitor effects in non-induced HEK293 M3R cells | carbachol calcium Fluo-4; submaximal (EC20) carbachol stimulus; buffer wells 0%, carbachol control wells 100% | AID 493000 | activity (percent), % at 10 µM | 20% of 1,900 active | shares compounds with RGS4 inh; call rule not given here;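 note: RGS4 induction absent so cells express M3R without RGS4; higher means more calcium signal and flags a non-specific hit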
M3R basal Ca ctr: signal in non-induced cells without carbachol, RGS4 inhibitor counter-screen | HEK293 M3R/RGS4 non-induced, Fluo-4 calcium, no carbachol; normalised: buffer wells 0%, carbachol wells 100% | shares compounds with RGS4 inh | AID 493001 | 22% of 1,900 active | calcium response (agonist-mode artifact), % at 10 µM;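 active = duplicate-averaged calcium rise in uninduced cells above buffer wells' mean plus 5 SD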
The depositor's hits bear a star; i = inactive; . = no result given. In the library only some 3.5% were active in any assay of this set; here they are far more common.

SMILES	MrgX1 PAM	RGS4 pot	MrgX1 ag	RGS4 inh	MrgX1 antag	RGS4 block valid	M3R Ca ctr	M3R basal Ca ctr
O=C(NCc1ccc2c(c1)OCO2)NC12CC3CC(CC(C3)C1)C2	i	i	i	i	i	.	.	.
N#C/C(=C\c1cccc(O)c1)C(=O)N1CCCCC1	i	i	i	6.32*	i	8.0%*	i	9.0%*
O=C(Nc1cccnc1)c1cn(-c2ccccc2)nc1-c1cccs1	i	i	i	i	i	.	.	.
Cc1ccc(-c2csc(Nc3ccccn3)n2)cc1	i	i	i	9.05*	i	i	i	i
O=C1ON=C(c2cccc([N+](=O)[O-])c2)/C1=C/c1ccc(O)cc1	i	i	i	16.4*	i	44.5%*	i	29.0%*
O=c1[nH]c(NCCCO)nc2c1C1(CCCC1)Cc1ccccc1-2	i	i	i	7.28*	i	31.0%*	i	29.5%*
COC(=O)c1c(NC(=O)CC2SC(N)=NC2=O)sc2c1CCC(C(C)(C)C)C2 (centres undefined)	i	i	i	12*	i	43.0%*	i	i
Cc1cc(S(=O)(=O)NCc2cccnc2)ccc1F	i	i	i	i	i	.	.	.
CCN(Cc1ccccc1)C(=O)c1cccc(S(=O)(=O)N2CCN(Cc3ccccc3)CC2)c1	i	i	i	i	i	.	.	.
O=C(O)c1ccccc1Nc1cc(Cl)c2nonc2c1[N+](=O)[O-]	i	i	i	i	i	.	.	.
Cc1ccc(NC(=O)c2c(C)nc(Nc3nc4ccccc4o3)nc2C)cc1	i	i	i	i	i	.	i	i
O=C(Cn1ccc(C(F)(F)F)n1)N=Nc1c(O)[nH]c2ccccc12	i	i	i	i	i	.	i	i
O=C(NCc1cccnc1)/C(=C/c1ccc(Cl)cc1)NC(=O)c1ccccc1	i	i	i	i	i	i	i	i
COC(=O)c1sc(N2C(=O)C(O)=C(C(=O)c3ccc(C)o3)C2c2cc(OC)ccc2OC)nc1C (centres undefined)	i	i	i	7.33*	i	46.0%*	47.0%*	i
N#C/C(=C\c1ccccc1OCc1ccc(C(=O)O)cc1)C(=O)Nc1ccc(O)cc1	i	i	i	6.91*	i	13.5%*	i	i
Cc1sc(NC(=O)c2ccco2)c(CN2CCC(C)CC2)c1C	i	i	i	i	i	.	.	.
CC(=O)c1c(C)[nH]c(C(=O)/C(C#N)=C/c2cccc(C)c2)c1C	i	i	i	i	i	.	.	.
O=C(C1=C(O)/C(=C/c2ccc(O)cc2)CCC1)C(F)(F)F	i	i	i	5.22*	i	i	i	i
C#CCN1N=C(c2ccc(C)cc2)CSC1=O	i	i	i	i	i	.	.	.
Brc1ccc(C2Nc3cccc4cccc(c34)N2)o1	i	i	i	5.15*	i	i	i	i
O=C(CNc1ccc(Br)cc1)c1ccc(O)cc1	i	i	i	9.59*	i	22.5%*	i	i
COc1cc(Cl)c(CN2CCC(CO)(CCOc3ccccc3)CC2)cc1OC	i	i	i	i	i	.	.	.
Cc1onc(-c2c(Cl)cccc2Cl)c1C(=O)N1CCOCC1	i	i	i	i	i	.	.	.
Cc1c(C(=O)Nc2ccccc2F)sc2ncn(CC(=O)N3CCCCC3)c(=O)c12	i	i	i	i	i	.	.	.
O=C(CN(Cc1ccc(Cl)c(Cl)c1)S(=O)(=O)c1ccccc1)N/N=C\c1ccc2c(c1)OCO2	i	i	i	6.66*	i	18.0%*	i	i
SMILES	MrgX1 PAM	RGS4 pot	MrgX1 ag	RGS4 inh	MrgX1 antag	RGS4 block valid	M3R Ca ctr	M3R basal Ca ctr
COc1cccc(CC(=O)OC(C)C(=O)Nc2ccc(N3CCOCC3)cc2)c1 (centres undefined)	i	i	i	i	i	.	.	.
CCOc1ccc(NCc2nnc(SCC(=O)Nc3cc(C)on3)n2-c2ccc(OC)cc2)cc1	i	i	i	7.01*	i	i	i	i
Cc1ccc(-c2nc(NCc3cccnc3)c3ccccc3n2)cc1	i	i	i	i	i	i	i	i
C=CCn1c(SCC(=O)Nc2sccc2C(N)=O)nc2sc(CC)cc2c1=O	i	i	i	i	i	.	.	.
Cc1ccccc1Nc1nnc(SCC2CCCCO2)s1 (centres undefined)	i	i	i	i	i	.	.	.
CCCn1c(SCC(=O)Nc2cccc(NC(C)=O)c2)nnc1C(C)C	i	i	i	i	i	.	.	.
CCOc1cc(/C=C2\C(=O)ON=C2c2ccccc2)ccc1OC	i	i	i	24.9*	i	31.5%*	i	49.5%*
Cc1cccc(C(=O)NC(=S)NCc2ccccc2)c1	i	i	i	i	i	.	.	.
CCn1cc([N+](=O)[O-])c(C(=O)N2N=C(c3ccc(Cl)c(Cl)c3)CC2c2ccccc2O)n1 (centres undefined)	i	i	i	6.39*	i	21.5%*	i	i
CC(C)c1ccc(C(=O)NCCCN2CCOCC2)cc1	i	i	i	i	i	.	.	.
COc1cc2cc(C(c3nnnn3C3CCCCC3)N(C)C3CCCCC3)c(=O)[nH]c2cc1OC (centres undefined)	i	i	i	i	i	.	.	.
N/C(=N\OC(=O)CN1C(=O)c2ccccc2C1=O)c1ccc(Br)cc1	i	i	i	i	i	.	.	.
CCOc1cccc(-c2c(C(=O)N/N=C/c3ccc(C)s3)nnn2-c2nonc2N)c1	i	i	i	i	i	.	i	i
CCOC(=O)[C@@H]1[C@H]2COc3cc(OC)ccc3[C@@H]2N2C(=O)N(c3cccc(Cl)c3)C(=O)[C@@]12C	i	i	i	i	i	i	i	i
COc1ccc(N2CCN(C(=O)C3CCCN(S(=O)(=O)c4c(C)noc4C)C3)CC2)cc1 (centres undefined)	i	i	i	i	i	.	.	.
CC(=O)N1N=C(c2c(-c3ccccc3)c3cc(C)ccc3[nH]c2=O)CC1c1ccco1 (centres undefined)	i	i	i	i	i	.	i	i
O=C(COc1ccccc1Cl)NCCNC(=O)c1ccco1	i	i	i	i	i	.	.	.
COC(=O)c1ccc(COc2ccccc2/C=C(\C#N)C(=O)Nc2ccc(C)cc2)cc1	i	i	i	i	i	i	i	i
CCC(C(=O)OCC(=O)Nc1cccc(C(C)=O)c1)c1ccccc1 (centres undefined)	i	i	i	i	i	.	.	.
